System: MS2 coat protein
Experiment: apparent Kd, MS2 coat protein; higher = weaker binding; RNA-MaP array; FMN 200 µM where present
Outline: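 The apparent Kd is reported as the median of filtered per-cluster binding-curve fits. To get these curves, designs transcribed by stalled E. coli RNA polymerase on Illumina sequencing-chip clusters were titrated with SNAP-549-labelled MS2 coat protein from 0.7 or 1.5 nM, doubling to 3 µM. Titrations were run without and then with constant ligand in 100 mM Tris-HCl pH 7.5, 80 mM KCl, 4 mM MgCl2, BSA, DTT, yeast tRNA and Tween-20, and green signal was normalised to red-channel RNA signal and control-cluster median Fmax.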

[1] = designed as: ON switch for flavin mononucleotide, no ligand
[2] = ligand present: flavin mononucleotide, designed as: ON switch for flavin mononucleotide
[3] = designed as: OFF switch for flavin mononucleotide, no ligand
[4] = ligand present: flavin mononucleotide, designed as: OFF switch for flavin mononucleotide

AUGUCGCACCAGAAGGGUCAACCAAUAAAUUAGACAGGAUAUGGGCGAUAAGUAUGUCGCGACAUGAGGAUCACCCAUGUCCGG
apparent Kd [1]: 11.6 nM | apparent Kd [2]: 5.95 nM

AACAAUCUAUCUGAGGAUAUCAUGUCAAAGACAUGAGGAUCACCCAUGUACCAGGAAACUGGUUAUGAGAAGGCAGAUAGAUUGA
apparent Kd [1]: 1260 nM | apparent Kd [2]: 54.8 nM

CUUUUGUGAGGAUAUCAGUAGUAAAUAAUUAAAAUUACUACUGAGAAGGCACAUGAGGAUCACCCAUGUUCCUC
apparent Kd [3]: 42.2 nM | apparent Kd [4]: 284 nM

AUCAGCUCGUCAGGAUAUACGUCACUGCUUCAGCAGUGUGGUAAGAUCACAUGAGGAUCACCCAUGUAGAAGGGACGAGCUGAU
apparent Kd [3]: 14.1 nM | apparent Kd [4]: 268 nM

GUAGUUUAUGUAGGAUAUGCGAGGCGAGCCUAAGCAGAAGGACAUGAGGAUCACCCAUGUAUUGCGGUCUGCGUUCAGAUCGCU
apparent Kd [3]: 33.2 nM | apparent Kd [4]: 133 nM

AUCUUGUCAGGAUAUCUGACAAGUGACUUCGGUCACAGUUCAGAGAAGGUACAUGAGGAUCACCCAUGUAGAAC
apparent Kd [3]: 17.4 nM | apparent Kd [4]: 18.6 nM

GCGAUAAACGAGGAUAUCGUAUCGGAAACGAUACGAGAAGGUGUAACAUGAGGAUCACCCAUGUUCCUCAACGC
apparent Kd [3]: 38.4 nM | apparent Kd [4]: 38.4 nM

ACUUUAGUAUCACAUGUAUUACAUGAGGAUCACCCAUGUUACUAGGAUAUGUAUUAGAAUUUACAACAGAAGGAGUAAGAAUGU
apparent Kd [3]: 8.17 nM | apparent Kd [4]: 9.83 nM

AUAAUUUUAUUUUUCUAUUAUAUCAGAAGGCAUUACAUGAGGAUCACCCAUGUUUUGGAUAGUAAUGAGGAUAUGAUAUGGUUA
apparent Kd [3]: 11.1 nM | apparent Kd [4]: 28.2 nM

CCUAAACAUGAGGAUCACCCAUGUGAGGAUAUGAUGCGAAUAAAGAAAGAAGAAAGCAUCAGAAGGCACAUAGG
apparent Kd [3]: 173 nM | apparent Kd [4]: 270 nM

UUAUGAGAGCAGGAUAUCUUAUUUUUUUUUUAUAGAGAAGGGCUCACAUGAGGAUCACCCAUGUGGUCCUAGAU
apparent Kd [3]: 32.5 nM | apparent Kd [4]: 52.5 nM

GGAACUCAUGUAGGAUAUGCAUGGCGAAGCUACGCAGAAGGACAUGAGGAUCACCCAUGUUCUAGCGUCUGGAGACAGAUGCAA
apparent Kd [3]: 174 nM | apparent Kd [4]: 126 nM

AGCUGUGGCCGAGGAUAUCUAUCUCAUAAAACCGAAAUAUAAUCGGACAUGAGGAUCACCCAUGUAGAGAAGGCGGUCUCAGCA
apparent Kd [3]: 27.6 nM | apparent Kd [4]: 129 nM

GUAGCACAUGAAAAUAUAACAUGAGGAUCACCCAUGUGUUAUGAGGAUAUGGAUGUGAAGUUAAUCCAGAAGGCAUUAUGCUAC
apparent Kd [1]: 21.5 nM | apparent Kd [2]: 11.7 nM

GUCAGCUCGUGAGGAUAUACAACACUGCUUCGGGAGUGUAUUAAGAUCACAUGAGGAUCACCCAUGUAGAAGGCACGAGCUGAU
apparent Kd [3]: 15 nM | apparent Kd [4]: 254 nM

UUGUAGGAGACAGGAUAUGUACGGAAGGUUCACGUACAUGAGGAUCACCCAUGUCCAGACUUCAGACAGAAGGGUCACCAGGUG
apparent Kd [1]: 113 nM | apparent Kd [2]: 17.2 nM

GUAGCAUACCGAGGAUAUUCAUACCGGAAACGGACAUGAGGAUCACCCAUGUGGCGAAAGCCUUAGGAGAAGGCGGAAUGCUAC
apparent Kd [1]: 16.4 nM | apparent Kd [2]: 12.3 nM

CCUAGUUGGUAAGGAUAUCCUACACUAUUCUGACCCGUGCAAGCUACAUGAGGAUCACCCAUGUAGGAGAAGGUGCGUCAACGU
apparent Kd [3]: 6.97 nM | apparent Kd [4]: 6.82 nM

AAACAAAGGUGGAAACGGGAACCACAUGAGGAUCACCCAUGUAAGGAUAUCGACCAGCGGUGCGGCGAGAAGGUACAUAGGAAC
apparent Kd [3]: 20.3 nM | apparent Kd [4]: 29.7 nM

UUACUCAUGUAAGGAUAUGCAGCCGUUUCGGCUGCAGAAGGUACUAUAAUACAUGAGGAUCACCCAUGUCUUUUUAAAUUAGAC
apparent Kd [1]: 111 nM | apparent Kd [2]: 49.7 nM
